Source: PubChem
The list is not random: actives were taken first. Their share in the collection is about 3.5%.
RGS4 act: RGS4 potentiation or activation; AID 463111; HEK293 M3R/inducible RGS4, carbachol calcium flux Fluo4; active compounds read low; actives 0.92% (n = 310,000); B-score at 10 µM;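 active = B-score of the integrated calcium signal more than 4 SD below the library mean, with starting fluorescence not abnormally high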;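 note: negative B-score means reduced calcium response which marks RGS4 activation or potentiation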
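test system = M3R-expressing HEK293 line, RGS4 induced by doxycycline | probe or stimulus = carbachol at ECmax as muscarinic agonist stimulus | timing = dye loading 30 min 37 °C, buffer rest 30 min RT | signal = calcium dye Fluo4 fluorescence | evaluation = B score from integrated fluorescence ratio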
MrgX1 antag: antagonists of human MrgX1 receptor | MRGX1-HEK293 calcium flux, Fluo-4, BAM8-22 antagonism; active compounds read low | AID 588676 | B-score at 10 µM | Q96LB2 | actives 1.3% (n = 310,000);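 active = calcium-response B-score plate-corrected more than 3 library SD below zero, starting fluorescence within 5 deviations, no agonist response on first addition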;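 note: peak minus trough fluorescence over baseline after final BAM8-22 challenge near maximal dose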
Target sequence (Q96LB2 whole entry, looked up): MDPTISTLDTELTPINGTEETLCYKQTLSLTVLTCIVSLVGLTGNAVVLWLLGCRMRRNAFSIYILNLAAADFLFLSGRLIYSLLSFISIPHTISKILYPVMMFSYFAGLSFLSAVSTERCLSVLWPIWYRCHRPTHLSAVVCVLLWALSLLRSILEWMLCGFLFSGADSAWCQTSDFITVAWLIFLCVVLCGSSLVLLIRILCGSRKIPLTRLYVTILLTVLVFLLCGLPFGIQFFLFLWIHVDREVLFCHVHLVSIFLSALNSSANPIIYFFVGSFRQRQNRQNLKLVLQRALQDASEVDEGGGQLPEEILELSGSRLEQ
MrgX1 ag: agonists of human MrgX1 receptor; Q96LB2; MrgX1-HEK293 cells, Fluo-4 calcium fluorescence, agonist mode; active compounds read high; B-score at 10 µM; actives 0.44% (n = 310,000); AID 588627;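 active = calcium response B-score plate-corrected fluorescence ratio at least 3 library SD, with starting fluorescence B-score inside 5 SD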
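System: HEK293 cells stably expressing human MrgX1 receptor; Dosing: test compound in the initial addition of three; Schedule: overnight plating, then 30 min 37 °C plus 30 min room-temperature dye loading; Detection: kinetic calcium dye fluorescence, Fluo-4 NW; Controls: per-plate positive and negative controls for Z′ factor.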
MrgX1 PAM: allosterically activates human MrgX1 receptor signaling; B-score at 10 µM; MrgX1-HEK293, Fluo-4 calcium flux, FDSS; active compounds read high; Q96LB2; AID 588675; actives 0.63% (n = 310,000);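 active = plate-corrected calcium response at least 3 library SD above typical, normal starting fluorescence, not activating the receptor alone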;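 note: compound read alongside a low EC10 to EC30 dose of BAM8-22 agonist; peak minus trough fluorescence over baseline measured at the second addition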
RGS4 inh: human RGS4 inhibition. AID 463165. HEK293 M3R/RGS4 inducible, Fluo-4 calcium flux; active compounds read high; triggered by carbachol at its EC20. B-score at 10 µM. actives 0.45% (n = 310,000);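 active = B-score, a plate-corrected calcium signal, over three deviations above library mean, with baseline fluorescence within five deviations of library mean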;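 note: RGS4 expression induced by doxycycline in cells with stable M3 receptor; B-score is computed from the integrated fluorescence ratio over baseline after carbachol; higher B-score means a larger calcium signal and so more RGS4 inhibition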
Target sequence (P49798 whole entry, looked up): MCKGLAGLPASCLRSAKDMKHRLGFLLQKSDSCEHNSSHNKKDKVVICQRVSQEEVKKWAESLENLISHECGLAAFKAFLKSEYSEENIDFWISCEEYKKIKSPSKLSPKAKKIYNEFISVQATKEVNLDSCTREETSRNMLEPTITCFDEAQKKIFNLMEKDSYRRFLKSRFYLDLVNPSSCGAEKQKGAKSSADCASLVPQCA
* hit, by the source's call; i = inactive; x = no result shown.

SMILES	RGS4 act	MrgX1 antag	MrgX1 ag	MrgX1 PAM	RGS4 inh
O=C(CN1CCN(S(=O)(=O)c2ccc(Br)cc2)CC1)N/N=C/c1ccccc1C(=O)O	i	i	i	i	i
O=[N+]([O-])c1ccc(Cl)c2c1C1C=CCC1C(c1ccccn1)N2 (stereo not drawn)	i	-5.6*	i	i	i
C=CCSc1nnc(C)c(/C=C/Nc2ccc(Cl)cc2)n1	-7.5*	i	i	i	i
Cc1c(C)c2ccc(OCC(=O)N3CCN(C(=O)C4COc5ccccc5O4)CC3)cc2oc1=O (stereo not drawn)	-7.2*	i	i	i	i
CN(CCC#N)C(=O)COC(=O)/C=C/c1ccc2c(c1)OCO2	i	-6*	i	i	i
COc1ccc(-c2nn(-c3ccccc3)cc2C(=O)N2CCN(S(=O)(=O)c3cccc(F)c3)CC2)cc1	i	i	i	i	i
CCCCc1cc(=O)oc2cc(C)cc(OCC(=O)NC(Cc3ccc(Cl)cc3)C(=O)O)c12 (stereo not drawn)	-8.4*	i	i	i	i
CN1/C(=C/C=C(/C#N)C(N)=O)C(C)(C)c2ccccc21	i	i	33*	i	i
COc1ccc(N2CCN(C(=O)c3cc(-c4cc(OC)ccc4OC)nc4ccccc34)CC2)cc1	-7*	i	i	i	i
CCc1ccccc1NC(=S)N1N=CCC1c1ccccc1 (stereo not drawn)	i	i	37*	i	i
COc1ccc2c(c1)N(C)/C(=C/c1cccc[n+]1C)S2	-9.4*	-5.8*	i	i	i
Cc1cc(C)nc(OC(=O)c2ccc(Cl)cc2Cl)n1	-7.3*	i	i	i	i
CCOC(=O)c1cnc(SCC(=O)Nc2ccc(NC(=O)CC)c(OC)c2)nc1N	i	i	i	i	i
CC(=O)Nc1ccc(NC(=O)C(C)OC(=O)c2ccc3[nH]c(C)c(C)c3c2)cc1 (stereo not drawn)	i	i	i	i	i
COCCNC(=O)C(=O)N/N=C(\C)CC(=O)Nc1ccc(Cl)cc1Cl	i	-6.4*	i	i	i
CNC(=O)/C(C#N)=C/c1ccc(-c2ccc(OC)cc2[N+](=O)[O-])o1	i	-5.2*	i	i	i
CN1/C(=C\C=C2/SC(=S)NC2=O)C(C)(C)c2ccccc21	i	i	28*	i	i
Cc1cccc(NC(=S)NCC(C)CSc2ccc(Cl)cc2)c1 (stereo not drawn)	i	-6.4*	i	i	i
CCOc1ccc(CCNC(=O)c2ccc3c(=O)[nH]c4c(C(=O)NC(C)C)sc(=S)n4c3c2)cc1	i	-9.2*	i	i	i
Cn1c2ccccc2c2cc(/C=N/NC(=O)c3cc(O)ccc3O)ccc21	-9*	i	i	i	i
Cc1cc(C)c2c(c1)C(=O)/C(=C/c1ccc(C(=O)O)cc1)CC2	i	i	i	16*	i
Cc1ccc(-n2nc3c(=O)n(CCCC(=O)NCc4ccccc4Cl)nc(C)c3c2C)cc1	i	-6.5*	i	i	i
COc1ccc(CN(N=O)C2CC(=O)N(c3ccc(OC)cc3)C2=O)cc1 (stereo not drawn)	-10*	i	i	i	i
O=C(O)C[C@H](O)C[C@H](O)/C=C/c1c(C2CC2)nc2ccccc2c1-c1ccc(F)cc1	-7*	x	x	x	i
COc1cccc(/C=N/NC(=O)c2ccoc2C)c1	-8.5*	i	i	i	i
SMILES	RGS4 act	MrgX1 antag	MrgX1 ag	MrgX1 PAM	RGS4 inh
CCc1cc(C(=O)N2CCCC(C(=O)c3cccc4ccccc34)C2)n(C)n1 (stereo not drawn)	i	i	i	i	i
CN(C)c1ccc(/C=C/C(=O)c2cc(Cl)ccc2O)cc1	i	-6.8*	i	i	i
CC(C)c1ccc(N(CC(=O)NCc2ccco2)C(=O)CCC(=O)Nc2nccs2)cc1	i	i	i	i	i
COc1ccc(CNC(=O)C(C#N)c2nc3ccccc3nc2N2CCCC2)cc1 (stereo not drawn)	i	-5.1*	i	i	i
CC(Oc1ccc(F)cc1)C(=O)Nc1cc(Cl)ccc1-n1cncn1 (stereo not drawn)	i	i	i	i	i
O=C(Nc1ccc(Cl)c(C(F)(F)F)c1)C(=O)N1CCCCC1	i	i	i	i	i
Brc1cccc(-c2nc3cccnc3nc2-c2cccc(Br)c2)c1	-7*	i	i	i	i
CCS(=O)(=O)c1nc(S(=O)(=O)c2ccc(Cl)cc2)c(N2CCc3ccccc3C2)s1	i	i	i	i	i
COC(C/C=C\[C@H](O)[C@H](C)OCc1ccccc1)OC	i	-5.4*	i	i	i
O=C(NCc1ccccc1)C(c1ccc(Cl)cc1)N(C(=O)c1csnn1)C1CC1 (stereo not drawn)	i	i	i	i	i
Cc1cc(OC(C)C(=O)NCc2ccccn2)c2c(C)c(C)c(=O)oc2c1 (stereo not drawn)	i	i	i	i	i
COc1ccc(Nc2nc(N)c([N+](=O)[O-])c(NC3CCCCC3)n2)cc1	-9.4*	i	i	i	i
CCc1ccc(C(=O)COC(=O)c2cc([N+](=O)[O-])ccc2N2CCOCC2)cc1	i	i	i	i	i
COC(=O)C(C)Oc1ccc2c(c1)O/C(=C\c1ccco1)C2=O (stereo not drawn)	-9.1*	i	i	i	i
Cc1ccc(C(=O)/C=C/N(C)C)o1	i	i	i	i	i
COc1cc(NC(=O)CCCNC(=O)c2ccc(Cl)cc2)cc(OC)c1OC	i	i	i	i	i
CC1CCN(CCCCOc2cccc(Br)c2)CC1	-7*	i	i	i	i
O=c1c2ccc([N+](=O)[O-])cc2ncn1CCOc1ccc(Cl)cc1	-8.2*	i	i	i	i
COc1cc(/C=C2\SC(=N)N(c3ccc(F)cc3)C2=O)ccc1O	i	-4.9*	i	i	i
COc1cc(/C=C/C(=O)OCC(=O)NCCC2=CCCCC2)ccc1O	i	i	i	i	i
Cc1cccc(C(=O)NC(=S)NCc2ccccc2)c1	i	i	i	i	i
O=C1C(Cl)=C(NCCCO)C(=O)c2ccccc21	i	i	i	i	i
